Results from different studies.
Protocols differ between the studies behind these lines. pEC50, pIC50: −log10 of the molar value.
Organism: Trypanosoma brucei
Read-out: parasite growth

| SMILES | assay | system | setting | measurement | result |
| --- | --- | --- | --- | --- | --- |
| O=C(O)c1ccccc1-c1ccccc1C(=O)Nc1cc2c3ccccc3ccc2c2ccccc12 | resazurin |  | 72 h | pEC50 | 4.61 |
| c1ccc(CCCN2CCN(CCOC(c3ccccc3)c3ccccc3)CC2)cc1 |  |  | blood stage | pEC50 | 5.03 |
| COC(=O)C1CCN(C(=O)c2ccc(N(C)Cc3cnc4nc(N)nc(N)c4n3)cc2)CC1 | resazurin |  | 10 µM, 72 h | inhibition | 26% |
| Nc1nc(N)nc(Nc2ccc([As]3SCC(CO)S3)cc2)n1 (centres unmarked) |  | RHODESIENSE STIB900 |  | pIC50 | 8.15 |
| O=C(O)c1ccccc1-c1ccccc1C(=O)Nc1ccc2c(c1)oc(=O)c1ccccc12 | resazurin |  | 72 h | pEC50 | < 4.30 |
| Cc1nn(C)c(C)c1NS(=O)(=O)c1c(Cl)cc(-c2ccnc(N3CCNCC3)c2)cc1Cl |  | RHODESIENSE |  | pEC50 | 9.22 |
| COC(=O)C1CCN(C(=O)c2ccc(NCc3cnc4nc(N)nc(N)c4n3)cc2)CC1 | resazurin |  | 10 µM, 72 h | inhibition | 16% |
| CNC1CC(c2ccc(Cl)c(Cl)c2)c2ccccc21 (centres unmarked) |  |  | blood stage | pEC50 | 5.71 |
